Experimental data from ChEMBL document CHEMBL1157582, “Synthesis and uptake of fluorescence-labeled Combi-molecules by P-glycoprotein-proficient and -deficient uterine sarcoma cells MES-SA and MES-SA/DX5” (J Med Chem, 2010).
Calls of active or inactive are those of the source. The rule behind the calls is not given here.

Assays:
[1] = Stability in serum assessed as half life by UV spectrophotometry; type: ADME, cell-free
[2] = Cellular uptake in human MES-SA/Dx5 cells after 2 hrs by flow cytometry; type: ADME, cell-based; details: mes-sa/dx5, 2 h
[3] = Cellular uptake in human MES-SA cells at 25 uM after 2 hrs by fluorescence microscopy; type: ADME, cell-based
Outline: (§1)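 Cells plated at 70% confluence and left to adhere overnight. Treated with 0, 25 or 50 μM for 2 h, washed twice with PBS, then imaged live without fixation at 40× under fluorescence; blue aminoquinazoline and green dansylated species captured through separate filters.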

[4] = target: Epidermal growth factor receptor (Homo sapiens, UniProt P00533); assay: Inhibition of EGFR
Sequence of Epidermal growth factor receptor (P00533 whole entry): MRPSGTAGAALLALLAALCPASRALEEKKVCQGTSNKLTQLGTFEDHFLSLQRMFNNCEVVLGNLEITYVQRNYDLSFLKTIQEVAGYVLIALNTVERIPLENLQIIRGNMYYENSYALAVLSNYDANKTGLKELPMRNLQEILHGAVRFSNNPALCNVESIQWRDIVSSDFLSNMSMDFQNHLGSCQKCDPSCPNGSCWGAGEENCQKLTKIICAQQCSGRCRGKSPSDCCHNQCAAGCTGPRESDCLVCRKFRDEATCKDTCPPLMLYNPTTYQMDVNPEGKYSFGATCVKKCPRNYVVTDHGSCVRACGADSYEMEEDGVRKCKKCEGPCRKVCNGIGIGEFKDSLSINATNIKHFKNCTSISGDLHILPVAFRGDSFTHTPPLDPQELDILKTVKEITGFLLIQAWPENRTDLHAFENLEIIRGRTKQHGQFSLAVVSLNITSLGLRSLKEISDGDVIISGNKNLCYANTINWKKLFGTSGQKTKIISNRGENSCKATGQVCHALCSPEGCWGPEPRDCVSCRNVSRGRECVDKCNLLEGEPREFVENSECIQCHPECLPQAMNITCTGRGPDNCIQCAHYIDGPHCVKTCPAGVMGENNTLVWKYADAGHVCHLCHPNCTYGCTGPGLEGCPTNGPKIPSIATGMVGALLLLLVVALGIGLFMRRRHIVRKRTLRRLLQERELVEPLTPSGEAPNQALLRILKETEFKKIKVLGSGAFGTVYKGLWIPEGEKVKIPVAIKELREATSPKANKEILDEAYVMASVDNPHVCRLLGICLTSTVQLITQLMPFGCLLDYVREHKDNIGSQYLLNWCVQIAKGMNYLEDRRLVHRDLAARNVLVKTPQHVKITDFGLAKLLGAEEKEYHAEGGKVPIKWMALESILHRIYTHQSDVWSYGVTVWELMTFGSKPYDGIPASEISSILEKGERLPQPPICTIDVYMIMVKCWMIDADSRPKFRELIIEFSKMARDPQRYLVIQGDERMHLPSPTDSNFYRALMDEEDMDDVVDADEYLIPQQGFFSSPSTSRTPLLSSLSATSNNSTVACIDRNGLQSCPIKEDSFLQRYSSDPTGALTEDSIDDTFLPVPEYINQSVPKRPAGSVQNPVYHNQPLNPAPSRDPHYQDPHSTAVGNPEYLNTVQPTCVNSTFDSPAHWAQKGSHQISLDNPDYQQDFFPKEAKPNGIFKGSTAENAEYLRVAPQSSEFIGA

[5] = Cellular uptake in human MES-SA cells after 2 hrs by flow cytometry; type: ADME, cell-based
[6] = Cellular uptake in human MES-SA/Dx5 cells at 25 uM after 2 hrs by fluorescence microscopy; type: ADME, cell-based; details: mes-sa/dx5, 2 h; outline: as §1
[7] = Antiproliferative activity against human MES-SA/Dx5 cells after 96 hrs by SRB assay; type: functional, cell-based; details: MES-SA/Dx5, 96 h
Outline: (§2)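 Cells plated at 5000/well, attached overnight, then exposed to a range of drug concentrations for 96 h. Fixed with trichloroacetic acid (1 h, 4 °C), stained with 0.4% sulforhodamine B (2 h, room temperature), dye dissolved in 10 mM Tris base pH 10.0, OD read at 492 nm. IC50 taken from sigmoidal dose-response fit. At least three independent experiments in triplicate. DMSO ≤0.1% (v/v).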

MES-SA [8] = assay: Induction of DNA damage in human MES-SA cells assessed as increase in comet-tail length by alkaline comet assay; type: functional, cell-based
MES-SA/Dx5 = assay: Induction of DNA damage in human MES-SA/Dx5 cells assessed as increase in comet-tail length by alkaline comet assay; type: functional, cell-based
[9] = Antiproliferative activity against human MES-SA cells after 96 hrs by SRB assay; type: functional, cell-based
MDA-MB-468 = assay: Antiproliferative activity against human MDA-MB-468 cells after 96 hrs by SRB assay; type: functional, cell-based; details: MDA-MB-468, 96 h; outline: as §2
MES-SA [10] = assay: Selectivity ratio of IC50 for human MES-SA cells to IC50 for human MES-SA/Dx5 cells; type: functional

Structure (SMILES)	half-life [1] [min]	Drug uptake [2]	Drug uptake [3]	IC50 [4] [µM]	Drug uptake [5]	Drug uptake [6]	IC50 [7] [µM]	Activity (MES-SA [8])	Activity (MES-SA/Dx5)	IC50 [9] [µM]	IC50 (MDA-MB-468) [µM]	Ratio IC50 (MES-SA [10])
CN(CCN=NNc1ccc2ncnc(Nc3cccc(Cl)c3)c2c1)CCNS(=O)(=O)c1cccc2c(N(C)C)cccc12	21.7	Active	Active	0.6	Active	Active						
COc1cccc2c1C(=O)c1c(O)c3c(c(O)c1C2=O)C[C@@](O)(C(=O)CO)C[C@@H]3O[C@H]1C[C@H](N)[C@H](O)[C@H](C)O1 [DOXORUBICIN]			Active		Active		3.1	Active	Active			
CN(CCN/N=N/c1ccc2ncnc(Nc3cccc(Cl)c3)c2c1)CCNS(=O)(=O)c1cccc2c(N(C)C)cccc12							9.34	Active	Active	8.57	5.2	
CN(C)CCN/N=N/c1ccc2ncnc(Nc3cccc(Cl)c3)c2c1	108											
CN(C)c1cccc2c(S(=O)(=O)NCCN=NNc3ccc4ncnc(Nc5cccc(Cl)c5)c4c3)cccc12	4.96	Active	Active	1.4	Active	Active	16.6			26.6	9.1	1.6
